Measurements reported in paper PMC6282495 (Clinical Pharmacology and Therapeutics, 2018).
Entries after “also recorded” stand apart in the source; their conditions may differ. Like-named read-outs stand apart in the source and are kept apart here. Values belong to the compound of their own block, whether it stands above or below them.

Key:
[1] = test system: whole blood neutrophil elastase (NE) activity; assay: Whole blood NE activity; format: in vivo, human
Outline: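 Part II only: healthy males on 10, 25 or 40 mg once daily for 21 or 28 days, or placebo (pooled). Whole-blood NE activity was expressed as percent change from each subject's baseline, […]. The 25 and 40 mg cohorts had follow-up visits up to 1 month after leaving the unit. ANC-normalized activity was fitted with a transit-compartment maturation model in which plasma concentration inhibits entry into the first compartment via a sigmoid Hill function. Blood neutrophil half-life was fixed from literature and maximal inhibition was fixed at complete.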

[2] = Safety and tolerability in healthy subjects; format: in vivo, human
Population PK model = format: in vivo, human
Outline: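 Pooled Part I and II plasma concentrations (5–65 mg single doses; 10–40 mg once daily) were fitted with a three-compartment model. It had first-order absorption with lag, a dose-dependent bioavailability power model (relative bioavailability at 5 mg fixed to 1), and volumes per kg bodyweight. Slow peripheral volume and bioavailability were allowed to change between first dose and steady state. Interindividual variability was on Vc, CL, Frel, ka and Alag, with additive log-scale error. Estimates carry 90% CI, with visual predictive checks from 1,000 simulations.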

[3] = test system: activation of NSPs (NE, Pr3, and CatG) in human primary bone marrow-derived CD34+ neutrophil progenitor cells; details: cited from earlier work
[4] = AZD7986 plasma pharmacokinetics; format: in vivo, human
Outline: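 Healthy male subjects received oral AZD-class test compound. In Part I, single doses of 5–65 mg were given to cohorts of nine, three of them on placebo, with plasma sampled up to 96 h. In Part II, 10, 25 or 40 mg were given once daily for 21 or 28 days, with sampling up to 24 h after the first dose and 96 h after the last. Steady state was checked from predose levels on Days 18–20 and 21/28. Parameters came from noncompartmental analysis.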

efflux transporters = assay: In-house data on efflux transporter substrate status; format: in vitro ADME
[5] = In-house data on metabolic clearance routes and plasma protein binding; format: in vitro ADME
[6] = cited from earlier work
DPP1 = details: once daily, 21 days of dosing; cited from earlier work
NSP activity = details: 21 days of dosing; cited from earlier work
[7] = between first dose and steady state

- IIV IC50, interindividual variability in IC50 ([1]; PK-PD model): 33.3%
- Increase in oral bioavailability (Population PK model; between 5 and 65 mg, power model): ~2 fold
- Fsteadystate_change, percent change in bioavailability (Population PK model; [7]): 24.3%
- Vp,slow,steadystate_change, percent change in volume of slowly equilibrating tissue compartment (Population PK model; [7]): 34%
- Alag, absorption lag time (Population PK model; population PK model estimate): 0.159 h
- CL, apparent clearance from central compartment (Population PK model; population PK model estimate): 12.0 L/h
- IIV Alag, interindividual variability in Alag (Population PK model; population PK model estimate): 21.3%
- IIV CL, interindividual variability in CL (Population PK model; population PK model estimate): 22.2%
- IIV Frel, interindividual variability in Frel (Population PK model; population PK model estimate): 18.2%
- IIV Vc, interindividual variability in Vcentral (Population PK model; population PK model estimate): 53.6%
- IIV ka, interindividual variability in ka (Population PK model; population PK model estimate): 28.8%
- Qfast, apparent intercompartmental clearance between plasma and rapidly equilibrating tissues (Population PK model; population PK model estimate): 122 L/h
- Qslow, apparent intercompartmental clearance between plasma and slowly equilibrating tissues (Population PK model; population PK model estimate): 14.7 L/h
- Vc, apparent volume per kg bodyweight of central plasma compartment (Population PK model; population PK model estimate): 0.368 L/kg
- Vp,fast, apparent volume per kg bodyweight of rapidly equilibrating tissue compartment (Population PK model; population PK model estimate): 2.45 L/kg
- ka, absorption rate constant (Population PK model; population PK model estimate): 0.809 h⁻¹
- Fslope, slope parameter for bioavailability vs. dose power model (Population PK model; relative to 5 mg single dose): 0.228
- Vp,slow, apparent volume per kg bodyweight of slowly equilibrating tissue compartment (Population PK model; single dose, population PK model estimate): 1.97 L/kg
- half-life ([4]; male, human, plasma, po, Terminal half-life, after a single oral dose): 20 to 26 h
- Time of maximum plasma levels (Cmax) after dosing ([4]; oral dosing, healthy subjects): 0.5 to 1.5 h
- Saturable metabolic clearance routes or plasma protein binding [5]: does not indicate
Structure (SMILES): Cn1c(=O)oc2ccc(-c3ccc(C[C@@H](C#N)NC(=O)[C@@H]4CNCCCO4)cc3)cc21 [AZD7986]
- Observed reduction of whole blood NE activity, on average ([1]; 40 mg dose group, 28 days once daily): more than 50%
- Recovery of NE activity after cessation of dosing ([1]; 25 and 40 mg cohorts, follow-up visits): recovers once treatment is stopped
- nH, Hill coefficient ([1]; PK-PD model, Imax fixed to 1 (100%)): 0.697
- Average time to steady state of whole blood NE activity after initiation of dosing ([1]; implied by estimated MTT, N and PK): about 25 days
- Start of response in whole blood NE activity after treatment initiation ([1]; three active doses compared to placebo): ~12 days
- Discontinuation of treatment due to skin AE of lichenoid drug eruption ([2]; 25 mg, Day 13): One subject
- Skin findings of special interest seen in the highest dose group ([2]; Part II, 40 mg, number of subjects): four
- Skin findings of special interest seen in subjects treated with AZD7986 ([2]; Part II, number of subjects): five of the six
- Effect on the number of neutrophils in blood ([2]; Part II, repeated dosing): no clinically significant effect
- Clinical laboratory results, 12-lead ECGs, telemetry results ([2]; Parts I and II): No trends were observed
- Infection risk ([2]; Parts I and II): no signal of increased infection risk
- Serious adverse events ([2]; Parts I and II): No serious adverse events
- Mild gingival bleeding, AZD7986 versus placebo ([2]; gingival probing): no difference
- Overall tolerability ([2]; single doses 5-65 mg, once daily 10-40 mg for 21 or 28 days): well tolerated
- Hill coefficient ([3]; NE, Pr3 and CatG): ~0.65
- Extent of inhibition of activation of all three NSPs ([3]; concentration-dependent): completely inhibit
- IC50 ([3]; read-out: IC50 for inhibition of NSP activation, NE, Pr3 and CatG): 60 to 200 nM
- Substrate for efflux transporters (efflux transporters): may be a substrate for efflux transporters

Structure (SMILES): CC[C@@H](/C=C/C(=O)N1CCc2ccccc21)NC(=O)C1(N)CCOCC1 [GSK2793660]
- half-life ([6]; administered once daily): 1.5 h
- Cases of skin desquamation [6]: seven
- Downstream effect reported on skin [6]: epidermal desquamation on palmar and plantar surfaces
- DPP1 inhibition in whole blood (DPP1): sustained inhibition; also recorded: sustained, near‐complete
- Effect on NSP activity (NSP activity): no clear effect
